Compounds with a hit are over-represented: about 3.7% of the library has one in this group of screens.
GAA850 FXN act = increases GAA850 frataxin promoter reporter activity | HEK293 lucGAA850 FXN promoter luciferase reporter, 24 h; percent of 10 µM SAHA response | activation, % at 6 µM | hit rate 0.56% among 360,000 | AID 540364;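 active = activation above the average of all compounds screened plus 3 SD, cutoff fixed separately per campaign, cut at about 7.5% in these data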
AHR activator = activators of human aryl hydrocarbon receptor | P35869 | AHR-responsive luciferase reporter cells, luminescence | activation, % at 5 µM | hit rate 2.5% among 320,000; in the data active = activation above about 47%
SR-BI DiI-HDL act = enhances SR-BI lipid uptake from DiI-HDL; hit rate 0.096% among 320,000; activation, % at 12.5 µM; CHO ldlA[mSR-BI] cells, DiI-HDL uptake fluorescence, 3 h; 100 = double the neutral-control signal;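 active = mean replicate activation of at least 60% and every replicate at or above 60%; inconclusive = mean or all-replicate condition met, but not both; inactive = mean below 60% and not all replicates reaching 60%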
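system = CHO ldlA[mSR-BI] cells, LDL receptor-null, SR-BI overexpressing | medium = Ham's F12 with 0.5% BSA, HEPES 25 mM, pH 7.4 | probe or stimulus = DiI-HDL 10 µg/mL | compound dosing = single-point compound dose | incubation = compound exposure 3 h, 37 °C | technique = DiI fluorescence, bottom read | read-out = cell-associated DiI fluorescence as measure of HDL uptake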
GASC-1 inh = blocks human GASC-1 demethylase activity; hit rate 0.069% among 330,000; GST-JMJD2C(1-420) H3K9me3 demethylation, DELFIA europium; inhibition, % at 2.35 µM; AID 2099;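 active = more than half of a compound's replicate wells show inhibition beyond 50%, single wells judged on their own value; inconclusive = some, but no more than half, of replicates pass 50% inhibition; inactive = no replicate passes 50% inhibition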;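 also: signal counts dimethyl H3K9 product captured on neutravidin plate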
Target sequence (Q9H3R0 1-420 limits assumed): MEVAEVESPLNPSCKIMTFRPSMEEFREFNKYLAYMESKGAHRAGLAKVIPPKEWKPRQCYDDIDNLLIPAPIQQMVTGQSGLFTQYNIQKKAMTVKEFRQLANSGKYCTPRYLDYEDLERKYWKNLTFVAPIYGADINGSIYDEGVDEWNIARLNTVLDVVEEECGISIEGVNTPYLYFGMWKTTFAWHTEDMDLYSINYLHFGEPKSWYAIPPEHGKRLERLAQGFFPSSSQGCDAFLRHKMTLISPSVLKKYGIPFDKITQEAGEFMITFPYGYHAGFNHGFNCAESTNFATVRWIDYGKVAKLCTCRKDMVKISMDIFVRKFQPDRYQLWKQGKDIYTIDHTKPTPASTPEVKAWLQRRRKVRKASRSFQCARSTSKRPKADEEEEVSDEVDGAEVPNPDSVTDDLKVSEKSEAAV
SR-BI HDL uptake = blocks mouse SR-BI lipid uptake from DiI-HDL. inhibition, % at 12.5 µM. Q61009. AID 488896. hit rate 0.96% among 320,000. ldlA[mSR-BI] CHO cells, DiI-HDL uptake fluorescence, 3 h;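 active = mean replicate inhibition of at least 70% and a set share of replicates each scoring 70 or more; inconclusive = meets just one of the two criteria; inactive = fails both criteria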
Large screens that a line does not name were inactive.

O=C(COC(=O)COc1ccccc1)NCCC1=CCCCC1	SR-BI DiI-HDL act 73.3
O=C(CSc1ccc(-c2ccccn2)nn1)c1ccc([N+](=O)[O-])cc1	none (no result: SR-BI DiI-HDL act, SR-BI HDL uptake)
NNC(=O)CN1CCN(c2ncc(C(F)(F)F)cc2Cl)CC1	none
O=C(O)c1ccc(/C=C2\SC(=Nc3ccccc3)N(c3ccccc3)C2=O)cc1	none
COc1cc(C(=O)NCC(c2cccs2)N2CCc3ccccc32)cc(OC)c1OC (stereo not drawn)	AHR activator 48.4
COc1ccc(CC(=O)NNS(=O)(=O)c2ccc([N+](=O)[O-])cc2)cc1OC	SR-BI DiI-HDL act 61
CCOCCc1nnc(NC(=O)c2cccs2)s1	AHR activator 74.0
COc1ccccc1CNC(=O)C1=CCN(S(=O)(=O)c2ccc(C)cc2)CC1	none (no result: SR-BI DiI-HDL act, SR-BI HDL uptake)
COc1ccc(CCC(C)NCC(C)c2ccccc2)cc1 (stereo not drawn)	none
C=CCn1c(=O)c(C(=O)NCCc2ccc(Cl)cc2)c(O)c2cc(OC)c(OC)cc21	none
Cc1ccc(-c2nc(Nc3cccc(C)c3)sc2CC(=O)O)cc1	none
CC(C)NC(=O)c1cc2c(-c3ccc(Cl)cc3)nn(C)c2s1	AHR activator 59
COc1ccc(/C=N\NC(=O)c2ccc(-c3ccccc3)cc2)c(OC)c1OC	SR-BI HDL uptake 75 (no result: AHR activator, SR-BI DiI-HDL act)
CCCN(C(=O)c1cccs1)c1c(N)n(Cc2ccccc2)c(=O)[nH]c1=O	none
COc1cc(NC(=O)c2cc([N+](=O)[O-])ccc2N2CCOCC2)ccc1NC(=O)c1ccco1	SR-BI HDL uptake 80.3
COC(=O)c1ccc(/C=N/Nc2nc(-c3ccccc3)cs2)cc1	AHR activator 50
COc1ccc(NC(=O)c2ccc3[nH]c(C)c(C)c3c2)c(OC)c1	SR-BI HDL uptake 109.4
Cc1[nH]c2ccccc2c1/C=N/NC(=O)c1cc(C(C)(C)C)[nH]n1	GASC-1 inh inconclusive (no result: SR-BI DiI-HDL act, SR-BI HDL uptake)
CCN1CCCC1CNC(=O)c1cc2c(-c3ccc(Cl)cc3)nn(C)c2s1 (stereo not drawn)	AHR activator 59
O=C(NNC(=O)c1ccncc1)Nc1ccc(Cl)cc1	none (no result: AHR activator, GASC-1 inh)
COc1nc(NCCc2ccc(OC)c(OC)c2)nc(Nc2ccccc2)n1	AHR activator 48
O=C(COC(=O)c1cccc(S(=O)(=O)N2CCCC2)c1)NCc1ccccc1	none
Clc1ccccc1OCCCn1ccnc1	none
CCN(CC)S(=O)(=O)c1ccc(=O)[nH]c1	none
CCCCC[C@H](O)/C=C/[C@@H]1[C@@H](C/C=C\CCCC(=O)OC)[C@@H](O)C[C@H]1O	none
COc1cc(OC)cc(-c2c(-c3cccs3)c3cc(-c4ccc(OC)c(F)c4)ccc3n2C)c1	none
Cc1nn(-c2ccccc2)c2sc(C(=O)N3CCOCC3)cc12	AHR activator 78
O=C(Nc1nc2ccc(SC(F)F)cc2s1)c1ccc(NS(=O)(=O)c2ccc(F)c(F)c2)cc1	none
O=C(Cc1ccccc1)Nc1nc(-c2cccc([N+](=O)[O-])c2)cs1	none
O=C(NCc1ccc(Cl)cc1)NCC(F)(F)F	none
O=C(Nc1ccc2snnc2c1)N1CCOCC1	none
CCCCNC(=O)c1cc2c(-c3ccc(Cl)cc3)nn(C)c2s1	AHR activator 50
Cc1cc(C(=O)Nc2sc(C)c(C)c2C#N)c(C)o1	AHR activator 76
Cc1ccc(-c2c(C(=O)N3CCOCC3)oc(=O)c3ccccc23)cc1	none
C=CCc1cccc2cc(C(=O)NNC(=O)CC#N)c(=O)oc12	none (no result: SR-BI DiI-HDL act, SR-BI HDL uptake)
CN(Cc1cn(C)nc1-c1ccccc1F)Cc1nccn1C	none
CC(Cc1cccnc1)NC(=O)c1cc(COc2c(F)cccc2F)on1 (stereo not drawn)	AHR activator 47.7
CCOc1ccccc1/C=N/NC(=O)c1cccc(S(=O)(=O)N(CC)CC)c1	SR-BI HDL uptake 77.1
COc1ccccc1C(=O)Nc1cccc(NC(C)=O)c1	none
Cc1nc(NC(=O)c2ccc(F)cc2)nc2cc3c(cc12)OCO3	AHR activator 64.7
CCOc1ccccc1CNC(=O)c1c([N+](=O)[O-])c(C)nn1C	AHR activator 61
COc1ccc(NC(=O)c2ccc3ccccc3c2)cc1	AHR activator 58
N#C/C(=C/c1ccccc1[N+](=O)[O-])c1nc(C2CC2)cs1	AHR activator 71.3
CS(=O)(=O)c1ccc(C(=O)OCC(=O)N2CCN(CCC3CCCCC3)CC2)cc1[N+](=O)[O-]	none (no result: AHR activator, SR-BI DiI-HDL act, GASC-1 inh, SR-BI HDL uptake)
COC(=O)c1ccccc1NC(=O)c1ccc(-c2cccc(Cl)c2)o1	none
CCOc1ccc(Cl)cc1/C=N/NC(=O)c1ccccc1	none
O=[N+]([O-])c1cccc(-c2csc(Nc3ccccc3)n2)c1	AHR activator 48, SR-BI HDL uptake 87
O=C(NNc1ccc([N+](=O)[O-])cc1)Nc1ccccc1	none
COCCn1nnnc1SCC(=O)Nc1ccc2c(c1)OCO2	AHR activator 68
Cc1ccc(C(=O)O/N=C(\N)c2ccccn2)c(Cl)c1	none
CCc1ccc2c(CN3CCc4cc(OC)c(OC)cc4C3)cc(=O)oc2c1	AHR activator 74
COc1ccccc1NC(=O)CC(=O)Nc1ccccc1OC	AHR activator 68.7
Cc1cccc(NC(=O)CSc2nnc(CNC(=O)c3ccc(S(=O)(=O)N(C)C)cc3)n2-c2cccc(C)c2)c1	SR-BI HDL uptake 85
CC(=O)Nc1c(C(=O)c2ccccc2)oc2ccccc12	AHR activator 108.6
CCOc1ccc2c(c1)C(c1cccs1)=NNC(c1cccnc1)=N2	none
O=C(CSc1nc2c(sc3ccccc32)c(=O)n1CCc1ccccc1)NCc1ccco1	none
Cc1sc2nc(CN(Cc3cccs3)C(=O)NC3CCCCC3)[nH]c(=O)c2c1C	AHR activator 65.1
O=C(NC1CCCCCCC1)c1ccc(Br)o1	none
COc1ccc(C2=Nn3c(nnc3-c3ccccn3)SC2)cc1OC	none
CCc1ccc(NC(=O)C2CC(=O)N(C(C)C)C2)cc1 (stereo not drawn)	AHR activator 78.0
COc1cc(OC)cc(C(=O)N2CCN(C(=O)c3cccs3)CC2)c1	none (no result: SR-BI DiI-HDL act, SR-BI HDL uptake)
Cc1nn(-c2ccccc2)c2sc(C(=O)O)cc12	none
Cn1c(Cc2ccccc2)nnc1SCC(=O)NC1CCCC1	none (no result: SR-BI DiI-HDL act, SR-BI HDL uptake)
O=C1C(Nc2ccccc2)=C(NS(=O)(=O)c2ccccc2)C(=O)c2ccccc21	AHR activator 56.8
O=C(O)/C=C/C(=O)Nc1ccc(Cc2ccc(NC(=O)/C=C/C(=O)O)cc2)cc1	none
CCOc1ccc(C2(C)CC(=O)N(C)C2=O)cc1 (stereo not drawn)	none
CCN(c1ccccc1)c1nc2ccsc2c(=O)s1	none (no result: GASC-1 inh)
CCc1ccc(S(=O)(=O)Nc2cc(SCC(=O)O)c(O)c3ccccc23)cc1	AHR activator 52.9, GASC-1 inh inconclusive
Cc1ccc(/C(C#N)=C\c2cn(C)c3ccccc23)cc1	AHR activator 75 (no result: GAA850 FXN act, SR-BI DiI-HDL act, GASC-1 inh, SR-BI HDL uptake)
N/C(=N\OC(=O)c1ccc(Cl)cc1Cl)c1ccccn1	none
COC(=O)c1ccccc1NC1=C/C(=N\S(=O)(=O)c2cccs2)c2ccccc2C1=O	AHR activator 88
S=C(NCc1ccco1)Nc1cc(-c2ccccc2)[nH]n1	AHR activator 73.7
COc1ccc(C(=O)Nc2ccc(NC(=O)c3ccco3)c(Cl)c2)cc1OC	SR-BI HDL uptake 75
COc1ccccc1OCCn1cc(/C=N/n2cnnc2)c2ccccc21	AHR activator 49.4

Compound activity (PubChem BioAssay)
